Experimental findings from ChEMBL document CHEMBL5674883, “The Heterochromatin Landscape in Migrating Cells and the Importance of H3K27me3 for Associated Transcriptome Alterations” (Cells, 2018) are described below.

Structures are written as SMILES.

Type in all cases: cell-based
In test [1] the target is T1, RNA polymerase II (Mus musculus) (UniProt P08775+Q8CFI7+P97760+A0A3Q4L2S8+Q80UW8+P61219+P62488+Q923G2+P60898+O08740+Q63871+P62876). Nature of the test: Inhibition of RNA polymerase II in mouse B16-F1 migrating cells assessed as fold change in Gria4-RNA stability at 0.1 mM measured by ChIP-seq analysis relative to control cells.
The target in test [2] is T1, RNA polymerase II (Mus musculus). Nature of the test: Inhibition of RNA polymerase II in mouse B16-F1 migrating cells assessed as fold change in Mad2l2-RNA stability at 0.1 mM measured by ChIP-seq analysis relative to control cells.
The target is the same in test [3]. Nature of the test: Inhibition of RNA polymerase II in mouse B16-F1 migrating cells assessed as fold change in Rps8-RNA stability at 0.1 mM measured by […] analysis relative to control cells.
The target is the same in test [4]. Kind of test: Inhibition of RNA polymerase II in mouse B16-F1 migrating cells assessed as fold change in Ikzf4-RNA stability at 0.1 mM measured by ChIP-seq analysis relative to control cells.
Test [5] has the same target. Kind of test: Inhibition of RNA polymerase II in mouse B16-F1 migrating cells assessed as fold change in Orc4-RNA stability at 0.1 mM measured by […] analysis relative to control cells.
For test [6] the target is unchanged. Nature of the test: Inhibition of RNA polymerase II in mouse B16-F1 migrating cells assessed as fold change in Yes1-RNA stability at 0.1 mM measured by […] analysis relative to control cells.
Test [7] has the same target. Nature of the test: Inhibition of RNA polymerase II in mouse B16-F1 migrating cells assessed as fold change in Nelfe-RNA stability at 0.1 mM measured by ChIP-seq analysis relative to control cells.
Test [8] has the same target. Kind of test: Inhibition of RNA polymerase II in mouse B16-F1 migrating cells assessed as fold change in Alg2-RNA stability at 0.1 mM measured by […] analysis relative to control cells.
For test [9] the target is unchanged. Nature of the test: Inhibition of RNA polymerase II in mouse B16-F1 migrating cells assessed as fold change in Mastl-RNA stability at 0.1 mM measured by ChIP-seq analysis relative to control cells.
Test [10] shares this target. Kind of test: Inhibition of RNA polymerase II in mouse B16-F1 migrating cells assessed as fold change in Vps72-RNA stability at 0.1 mM measured by […] analysis relative to control cells.
The target is the same in test [11]. Nature of the test: Inhibition of RNA polymerase II in mouse B16-F1 migrating cells assessed as fold change in Kif18a-RNA stability at 0.1 mM measured by ChIP-seq analysis relative to control cells.
The target of test [12] is Histone-lysine N-methyltransferase EZH2 (Mus musculus) (UniProt Q61188). Nature of the test: Inhibition of EZH2 in mouse B16-F1 migrating cells assessed as fold change in H3K27me3-buffered regulated Nup37-mRNA expression at 3 uM measured by […] analysis relative to control cells. The essentials: (§1)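 Confluent B16-F1 cells on fibronectin-coated plates, cultured at 37 °C and 7% CO2, were scratched at multiple sites to induce migration. They were then held 3 h in growth medium containing 3 µM GSK343, with the inhibitor added 3 h before lysis. Unscratched cells served as controls. Poly A mRNA was analysed by RNA-seq (n=3 GSK343, n=5 controls). Linear models removed batch effects, and buffered genes were those altered only under GSK343 (FDR <0.05, fold change >1.3).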

The target is the same in test [13]. Kind of test: Inhibition of EZH2 in mouse B16-F1 migrating cells assessed as fold change in H3K27me3-buffered regulated Snhg5-mRNA expression at 3 uM measured by […] analysis relative to control cells. Summed up: (§2)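 Confluent B16-F1 cells on fibronectin-coated plates were scratched at multiple sites, washed once with DMEM and left to migrate 3 h in growth medium (37 °C, 7% CO2); unscratched cells served as control. GSK343 (3 µM) was added 3 h before lysis. Poly A mRNA was sequenced (RNA-seq), with 5 replicates for untreated and 3 for treated cells. Differential expression was called by linear model with batch correction, at FDR <0.05 and fold change ≥1.3.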

The target is the same in test [14]. Nature of the test: Inhibition of EZH2 in mouse B16-F1 migrating cells assessed as fold change in H3K27me3-buffered regulated Aldoa-mRNA expression at 3 uM measured by […] analysis relative to control cells. The essentials:
as §1

The target is the same in test [15]. Kind of test: Inhibition of EZH2 in mouse B16-F1 migrating cells assessed as fold change in H3K27me3-buffered regulated Lrp4-mRNA expression at 3 uM measured by […] analysis relative to control cells. The essentials:
as §1

The target is the same in test [16]. Kind of test: Inhibition of EZH2 in mouse B16-F1 migrating cells assessed as fold change in H3K27me3-buffered regulated 1700027J19Rik-mRNA expression at 3 uM measured by […] analysis relative to control cells. Summed up:
as §1

Test [17] shares this target. Kind of test: Inhibition of EZH2 in mouse B16-F1 migrating cells assessed as fold change in H3K27me3-buffered regulated Arid4a-mRNA expression at 3 uM measured by ChIP-seq analysis relative to control cells. The essentials: as §1
Test [18] shares this target. Nature of the test: Inhibition of EZH2 in mouse B16-F1 migrating cells assessed as fold change in H3K27me3-buffered regulated Gabre-mRNA expression at 3 uM measured by ChIP-seq analysis relative to control cells. Summed up:
as §1

Test [19] shares this target. Nature of the test: Inhibition of EZH2 in mouse B16-F1 migrating cells assessed as fold change in H3K27me3-buffered regulated Mpp7-mRNA expression at 3 uM measured by […] analysis relative to control cells. The essentials:
as §1

The target is the same in test [20]. Kind of test: Inhibition of EZH2 in mouse B16-F1 migrating cells assessed as fold change in H3K27me3-buffered regulated Gatd1-mRNA expression at 3 uM measured by ChIP-seq analysis relative to control cells. The essentials: as §1
Test [21] shares this target. Nature of the test: Inhibition of EZH2 in mouse B16-F1 migrating cells assessed as fold change in H3K27me3-independent regulated Cntnap1-mRNA expression at 3 uM measured by […] analysis relative to control cells. Summed up:
as §2

Test [22] shares this target. Nature of the test: Inhibition of EZH2 in mouse B16-F1 migrating cells assessed as fold change in H3K27me3-buffered regulated Rbl1-mRNA expression at 3 uM measured by […] analysis relative to control cells. The essentials: as §1
For test [23] the target is unchanged. Kind of test: Inhibition of EZH2 in mouse B16-F1 migrating cells assessed as fold change in H3K27me3-buffered regulated Rhobtb3-mRNA expression at 3 uM measured by […] analysis relative to control cells. Summed up: as §2
The target is the same in test [24]. Nature of the test: Inhibition of EZH2 in mouse B16-F1 migrating cells assessed as fold change in H3K27me3-dependent regulated Id1-mRNA expression at 3 uM measured by […] analysis relative to control cells. Summed up: as §2
Test [25] has the same target. Kind of test: Inhibition of EZH2 in mouse B16-F1 migrating cells assessed as fold change in H3K27me3-dependent regulated Ccno-mRNA expression at 3 uM measured by ChIP-seq analysis relative to control cells. The essentials:
as §2

Sequence of Histone-lysine N-methyltransferase EZH2 (Mus musculus) (Q61188 whole entry): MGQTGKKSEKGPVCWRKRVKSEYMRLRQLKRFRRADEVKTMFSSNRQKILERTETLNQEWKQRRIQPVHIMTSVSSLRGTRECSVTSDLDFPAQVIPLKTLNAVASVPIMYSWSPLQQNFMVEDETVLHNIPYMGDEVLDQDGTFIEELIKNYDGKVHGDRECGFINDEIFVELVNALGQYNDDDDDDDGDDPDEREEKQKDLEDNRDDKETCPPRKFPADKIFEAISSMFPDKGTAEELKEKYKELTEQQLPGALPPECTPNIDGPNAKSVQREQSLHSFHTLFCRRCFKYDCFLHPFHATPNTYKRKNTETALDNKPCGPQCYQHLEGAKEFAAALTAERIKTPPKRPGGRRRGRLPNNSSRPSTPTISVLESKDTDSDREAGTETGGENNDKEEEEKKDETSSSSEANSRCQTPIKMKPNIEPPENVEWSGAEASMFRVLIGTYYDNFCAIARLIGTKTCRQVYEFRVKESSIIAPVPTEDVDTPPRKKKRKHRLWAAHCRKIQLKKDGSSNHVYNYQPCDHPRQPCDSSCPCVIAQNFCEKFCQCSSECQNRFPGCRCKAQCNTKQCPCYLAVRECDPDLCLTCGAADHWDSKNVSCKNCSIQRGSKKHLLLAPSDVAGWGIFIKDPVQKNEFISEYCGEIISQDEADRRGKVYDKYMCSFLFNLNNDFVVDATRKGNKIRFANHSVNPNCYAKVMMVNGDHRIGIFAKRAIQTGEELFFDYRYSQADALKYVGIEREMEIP

Regarding `OC[C@H]1O[C@@H](n2cnc3cc(Cl)c(Cl)cc32)[C@H](O)[C@@H]1O`, the log2FC in test [1] is -0.5; in test [2], 0.43; in test [3], 0.41; in test [4], 0.93; in test [5] it was -0.54; in test [6] it was -0.83. Further, the log2FC in [7] is 0.39; in [8], 0.52; in test [9], -0.74; in test [10] it was 0.46; in test [11], -1.13.

With `CCCc1cc(C)[nH]c(=O)c1CNC(=O)c1cc(-c2ccnc(N3CCN(C)CC3)c2)cc2c1cnn2C(C)C`, the log2FC was -0.38 in [12]; -0.89 in test [13]; 0.42 in test [14]; -0.39 in test [15]; 0.73 in test [16]; -0.47 in test [17]. The log2FC in [18] is -0.84; in test [19] it was 0.51; in test [20], -0.43; in [21], -0.76; in test [22], -0.43; in [23], -0.62. Further, the values for the log2FC in test [24] and in [25] were 0.16 and 1.02, respectively.
